Source: PMC4091680 (Bioorganic & medicinal chemistry, 2014)

Key:
[1] = tested on: purified bovine brain tubulin; assay: Tubulin polymerization assay; format: biochemical
HeLa = assay: MTT cytotoxicity assay, HeLa; format: cell-based, human; details: 48 h
Outline: (§1)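 Cells grew in RPMI-1640 with 10% FBS, L-glutamine, penicillin and streptomycin at 37 °C, 5% CO2. They were seeded at 10,000/well overnight in 1% FBS medium, then treated 48 h with test compound at 0.1–125 µM; the solvent control was 0.1% DMSO. MTT (0.5 mg/mL final) was added for 4 h, formazan dissolved in DMSO, and absorbance read at 570 nm. Quadruplicates were taken as % of solvent control, IC50 from concentration–response curves.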

Raji = assay: MTT cytotoxicity assay, Raji; format: cell-based, human; details: 48 h
Outline: as §1

HL-60 cells [2] = assay: Annexin-V/PI apoptosis assay, HL-60; format: cell-based, human; details: HL-60, 24 or 48 h
HeLa cells [3] = assay: Annexin-V/PI apoptosis assay, HeLa; format: cell-based, human; details: 24 or 48 h
[4] = tested on: caspase-3 and PARP in HL-60 cells; assay: Western blot analysis of caspase-3 and PARP; format: cell-based, human; details: HL-60, 24 h and 48 h
Outline: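 HL-60 cells were treated with test compound at various concentrations and times, washed in ice-cold PBS and lysed on ice 30 min. Lysates were cleared at 15000 × g, 4 °C, 10 min. Per lane, 20 µg protein (BCA) was separated by SDS-PAGE (7.5–15%) and blotted to PVDF. Membranes were blocked with 5% BSA, probed overnight at 4 °C for caspase-3 and PARP, then with peroxidase secondaries and ECL. Reprobing for β-actin checked loading.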

[5] = tested on: tubulin (colchicine site); assay: Inhibition of [3H]colchicine binding to tubulin; parameters: species or system bovine; details: for Inhibition of colchicine binding % Inhibition ± SD: tubulin 1 µM, colchicine 5 µM
Outline: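 Purified bovine brain tubulin at 0.1 mg/mL (1.0 µM) was incubated 10 min at 37 °C with 5.0 µM [3H]colchicine, test compound, 5% (v/v) DMSO and 1.0 M glutamate. Reactions were stopped with 0 °C water, filtered through two stacked DEAE-cellulose filters and washed three times with ice-cold water. Filter-bound radiolabel was counted by liquid scintillation; % inhibition ± SD.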

HL-60 cells [6] = assay: Flow cytometric cell cycle distribution, HL-60; format: cell-based, human; details: HL-60, 24 h
Outline: (§2)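 Per assay, 5×10^5 cells were exposed to test compound at several concentrations for 24 h. Cells were then collected, fixed in ice-cold 70% ethanol, lysed in buffer with RNase A and 0.1% Triton X-100, PI-stained and run on a flow cytometer. Phase distribution came from DNA histograms; means ± SEM of three independent experiments.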

HeLa cells [7] = assay: Flow cytometric cell cycle distribution, HeLa; format: cell-based, human; details: 24 h
Outline: as §2

COc1cc(NC(=O)/C=C/c2c[nH]c3ccccc23)cc(OC)c1 [Compound 3d, (E)-N-(3,5-Dimethoxyphenyl)-3-(1H-indol-3-yl)acrylamide]
antitubulin activity (in words) [1]: inactive

COc1cccc(CNC(=O)/C=C/c2c[nH]c3ccccc23)c1OC [Compound 3h, (E)-N-(2,3-Dimethoxybenzyl)-3-(1H-indol-3-yl)acrylamide]
activity against HeLa cells (in words) (HeLa): weak activity

COc1ccc(NC(=O)/C=C/c2c[nH]c3ccccc23)cc1OC [Compound 3c, (E)-N-(3,4-Dimethoxyphenyl)-3-(1H-indol-3-yl)acrylamide]
antitubulin activity (in words) [1]: inactive

COc1ccc(OC)c(NC(=O)/C=C/c2c[nH]c3ccccc23)c1 [Compound 3b, (E)-N-(2,5-Dimethoxyphenyl)-3-(1H-indol-3-yl)acrylamide]
antitubulin activity (in words) [1]: inactive

COc1ccc(CNC(=O)/C=C/c2c[nH]c3ccccc23)c(OC)c1 [Compound 3i, (E)-N-(2,4-Dimethoxybenzyl)-3-(1H-indol-3-yl)acrylamide]
activity against Raji cells (in words) (Raji): weak activity

COc1cc(CNC(=O)/C=C/c2c[nH]c3ccccc23)ccc1O [Compound 3g, (E)-N-(4-Hydroxy-3-methoxybenzyl)-3-(1H-indol-3-yl)acrylamide]
activity against Raji cells (in words) (Raji): weak activity

COc1cc(NC(=O)/C=C/c2c[nH]c3ccccc23)cc(OC)c1OC [Compound 3e, (E)-3-(1H-Indol-3-yl)-N-(3,4,5-trimethoxyphenyl)acrylamide]
annexin-V+/PI− and annexin-V+/PI+ fractions (apoptosis) (HL-60 cells [2]): concentration- and time-dependent increase
annexin-V+/PI− and annexin-V+/PI+ fractions (apoptosis) (HeLa cells [3]): concentration- and time-dependent increase
PARP cleavage [4]: cleavage of its substrate PARP
caspase-3 activation (cleaved fragments) [4]: induced the activation of caspase-3
inhibition of [3H]colchicine binding (in words) ([5]; compound 50 µM): Significant inhibition
lowest concentration giving increase in G2/M phase cells (HL-60 cells [6]): 10 µM
cells blocked in G2/M (HL-60 cells [6]; 15–30 µM): > 60%
lowest concentration giving increase in G2/M phase cells (HeLa cells [7]): 10 µM
cells blocked in G2/M (HeLa cells [7]; 15–30 µM): more than 80%

COc1ccc(/C=C\c2cc(OC)c(OC)c(OC)c2)cc1O [CA-4, combretastatin A-4]
Inhibition of colchicine binding % Inhibition ± SD ([5]; compound 1 µM): 88 ± 0.3%
Inhibition of colchicine binding % Inhibition ± SD ([5]; compound 5 µM): 98 ± 0.8%
